High-throughput results deposited in PubChem by NMMLSC.
Most compounds without a hit are left out; they make up all but 2.5% or so of the library.
MEKK2wt PB1 HTS = raises or lowers MEK5 binding to wildtype human MEKK2 PB1 domain | Q9Y2U5 | bead flow cytometry, Alexa488-MEK5 binding to MEKK2 WT; actives lie on both sides | binding response (% of control), % at 10 µM | 290,000 tested, 1.1% active | AID 1531; in the data active = binding response below about 67% or above about 130%
Efflux pump mplx = antifungal efflux pump inhibition, Nile Red retention | inhibition, % at 10 µM | 330,000 tested, 0.44% active | S. cerevisiae Candida pump triplex;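 active = plate passing quality check with inhibition over a set limit, or well fluorescence over plate mean plus 4 SD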;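 also: Nile Red retained in pooled yeast measured as flow cytometry median fluorescence; higher means more Nile Red kept so more efflux inhibition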
ABCB1 inh = human ABCB1 inhibition, ABCG2 as counter-screen; CCRF-Adr cells, JC-1 efflux, flow cytometry; inhibition, % at 6.6 µM; 190,000 tested, 0.067% active; in the data active = inhibition above about 40%;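 also: higher value means more JC-1 retained so stronger ABCB1 efflux block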
MEKK2mut PB1 HTS = signal of MEK5 binding to mutant human MEKK2 PB1 domain; bead flow cytometry, Alexa488-MEK5 binding to MEKK2 mutant; percent response, % at 10 µM; 290,000 tested, 0.35% active; AID 1530; in the data active = percent response above about 24%, passing the limit was not always enough
ABCG2 block = human ABCG2 inhibition, ABCB1 as counter-screen; Q9UNQ0; 190,000 tested, 0.1% active; IgMXP3 cells, JC-1 efflux, flow cytometry; inhibition, % at 6.6 µM;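 active = inhibition above 80%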
Target sequence (Q9UNQ0 whole entry, looked up): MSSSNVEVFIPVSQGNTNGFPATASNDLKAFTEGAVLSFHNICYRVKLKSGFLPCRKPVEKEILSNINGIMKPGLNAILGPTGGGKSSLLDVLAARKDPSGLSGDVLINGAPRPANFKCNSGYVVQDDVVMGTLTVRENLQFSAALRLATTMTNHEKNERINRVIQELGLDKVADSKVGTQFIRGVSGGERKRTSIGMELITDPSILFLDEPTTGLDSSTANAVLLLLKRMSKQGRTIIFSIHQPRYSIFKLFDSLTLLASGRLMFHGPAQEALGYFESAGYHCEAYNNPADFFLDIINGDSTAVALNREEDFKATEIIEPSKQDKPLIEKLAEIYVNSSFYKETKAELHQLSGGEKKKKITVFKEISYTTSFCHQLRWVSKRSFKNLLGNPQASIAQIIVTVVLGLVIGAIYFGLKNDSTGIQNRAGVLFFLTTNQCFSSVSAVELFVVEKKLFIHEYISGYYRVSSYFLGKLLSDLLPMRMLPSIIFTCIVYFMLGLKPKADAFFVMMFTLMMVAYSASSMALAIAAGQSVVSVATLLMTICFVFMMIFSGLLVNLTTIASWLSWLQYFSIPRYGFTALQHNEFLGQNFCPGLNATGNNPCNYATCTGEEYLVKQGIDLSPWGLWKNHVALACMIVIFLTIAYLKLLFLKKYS
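Test system: ABCG2 IgMXP3 and barcoded ABCB1 CCRF-Adr cell mix; Schedule: cells with compound and JC-1, 10 min at 25 °C, rotating, no wash; Technique: flow cytometry of retained JC-1 fluorescence; Measure: % inhibition of efflux relative to nicardipine and DMSO; Controls: nicardipine high and DMSO low controls.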
MEKK3 PB1 HTS = MEKK3-MEK5 PB1 interaction, increase or decrease; bead-based flow cytometry, Alexa488-MEK5 binding to MEKK3; actives lie on both sides; 0 = blocked by unlabeled MEK5, 100 = vehicle; 290,000 tested, 1.4% active; binding response (% of control), % at 10 µM; Q99759; AID 1529;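 active = binding response more than 3 SD above or below the average of its plate-row segment, actives on both sides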;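 also: Alexa488 bead fluorescence after subtracting the streptavidin-only scavenger bead signal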
MEKK2wt confirm = raises or lowers MEK5 binding to wildtype human MEKK2, retest; shares compounds with MEKK3 PB1 HTS; bead flow cytometry, Alexa488-MEK5 binding to MEKK2 WT; actives lie on both sides; binding response (% of control), % at 10 µM; 5,900 tested, 2.4% active; AID 1892; in the data active = binding response below about 16% or above about 210%; inactive = in between
MEKK2mut confirm = signal of MEK5 binding to mutant human MEKK2, retest | shares compounds with MEKK3 PB1 HTS | percent response, % at 10 µM | bead flow cytometry, Alexa488-MEK5 binding to MEKK2 mutant | 5,900 tested, 2% active; in the data active = percent response mostly above about 71%, no sharp cut-off; inactive = mostly below about 38%;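 also: higher means compound restores mutant binding toward wildtype level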
MEKK3 confirm = confirmation of inhibitors of MEK5 binding to human MEKK3; shares compounds with MEKK3 PB1 HTS; bead flow cytometry, Alexa488-MEK5 binding to MEKK3; active compounds read low; binding response (% of control), % at 10 µM; 5,900 tested, 1.8% active;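 active = binding response below 72% of control, or above a set upper limit, though filed actives all read lower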;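 also: lower values mean stronger disruption of MEK5 binding to MEKK3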
A number is an active result; – = inactive; · = no result shown; [ ] = dose if it differs, or a comment.

SMILES	MEKK2wt PB1 HTS	Efflux pump mplx	ABCB1 inh	MEKK2mut PB1 HTS	ABCG2 block	MEKK3 PB1 HTS	MEKK2wt confirm	MEKK2mut confirm	MEKK3 confirm
COc1cccc(CN(C)C(=O)C2CC(=O)N(c3ccc4c(c3)OCCO4)C2)c1 (stereo not drawn)	·	–	·	·	·	·	·	·	·
Cc1cccc(C)c1N/C=C/c1onc(C)c1[N+](=O)[O-]	–	–	–	–	–	–	·	·	·
Cc1ccc(C(=O)N2CCN(c3ccccc3F)CC2)cc1NC1=NC2CS(=O)(=O)CC2S1 (stereo not drawn)	–	–	·	–	·	–	·	·	·
Cc1ccc(C2=NN(CCC(=O)NCc3ccc4c(c3)OCO4)C(=O)CC2)cc1	–	–	–	–	–	–	·	·	·
Cc1ccc(CS(=O)(=O)c2nc3c(c(N(C)C)n2)CCCC3)cc1	–	–	–	–	–	–	·	·	·
Cc1ccc(N(CC(N)=O)C2SC(=O)N(C)C2=O)cc1 (stereo not drawn)	–	–	–	–	–	126	–	–	–
Nc1ccc(NC(=O)NC2CCCCC2)cc1	–	–	–	–	–	–	·	·	·
CCOC(=O)c1ccc(NC(=O)c2ccccc2N(C)S(=O)(=O)c2ccccc2)cc1	–	–	–	–	–	–	·	·	·
Cc1ccc(C)c(S(=O)(=O)N2CCN(C(=O)c3ccc(OCc4c(C)noc4C)cc3)CC2)c1	·	–	·	·	·	·	·	·	·
Cc1cc(C)cc(N(C(=O)c2cc3ccccc3oc2=O)C2C=CS(=O)(=O)C2)c1 (stereo not drawn)	–	–	–	–	–	141	–	–	–
COc1ccc(CSc2nc3ccccc3c(=O)[nH]2)cc1F	9.0[inhibitor]	–	–	–	–	6.0[inhibitor]	–	–	–
Cc1ccc(-c2c[n+](CC(=O)Nc3nc(-c4ccc(F)cc4)cs3)c3n2CCC3)cc1	226	–	–	76	–	–	–	76	–
Cc1cc(CNC(=O)CC2C(=O)NCCN2Cc2ccccc2C(F)(F)F)on1 (stereo not drawn)	–	–	–	–	–	–	·	·	·
COc1cccc2[nH]c3c(N4CCC(C)CC4)ncnc3c12	–	–	–	–	–	–	·	·	·
CCN(CC)CCOC(=O)c1ccc(N/C=C(/C#N)c2nc(-c3cc4ccccc4oc3=O)cs2)cc1	36[inhibitor]	–	·	–	·	15[inhibitor]	14[inhibitor]	–	13
CN(C)CCCNc1nc(-c2ccc(Cl)cc2)nc2ccccc12	141.0	–	·	–	·	–	–	–	–
O=C(O)CN1CCN(Cc2ccc(Cl)cc2)C1=O	–	–	–	–	–	–	·	·	·
CCC(=O)N(CCc1ccccc1)Cc1cc2ccc(OC)cc2[nH]c1=O	–	–	·	–	·	–	·	·	·
COc1cc2oc(-c3ccc(O)cc3)cc(=O)c2c(OC)c1O	35[inhibitor]	·	·	–	·	37[inhibitor]	–	–	–
O=C(COc1c(CO)cc(Br)cc1CO)NC1CCCc2ccccc21 (stereo not drawn)	–	–	–	–	–	–	·	·	·
COc1ccc(OC)c(/C=N/NC(=O)CCc2ccc(O)c(O)c2)c1	–	–	–	–	–	136.0	–	–	–
Cc1cc(N2CCCCC2)nc(SCc2ccc(C#N)cc2)n1	–	–	–	–	–	122.0	–	–	–
CCOc1ccc(OCCC(=O)OCC(=O)NC2CCCC2)cc1	·	–	·	·	·	·	·	·	·
O=C(NCCc1c[nH]c2ccccc12)/C(=C\c1cccs1)NC(=O)c1ccccc1	–	–	–	–	–	41[inhibitor]	–	–	–
OCCCCNCc1ccc(OCc2ccc(Cl)cc2Cl)cc1	169	–	–	34	–	–	–	75	–
SMILES	MEKK2wt PB1 HTS	Efflux pump mplx	ABCB1 inh	MEKK2mut PB1 HTS	ABCG2 block	MEKK3 PB1 HTS	MEKK2wt confirm	MEKK2mut confirm	MEKK3 confirm
O=C1CCCN1CC(O)CS(=O)(=O)Cc1ccccc1Cl (stereo not drawn)	–	–	·	–	·	–	·	·	·
CC(=O)c1ccc(NC(=O)CSc2ccc(-c3ccc(-n4cccn4)cc3)nn2)cc1	·	–	·	·	·	·	·	·	·
Cc1ccc(C(=O)N[C@@H](C)CN2C3=NC[C@H](C(C)C)N3C[C@H]2Cc2ccc(O)cc2)cc1Br	–	–	–	–	–	–	·	·	·
CCOc1ccccc1OCCCC(=O)Nc1sccc1C(N)=O	–	–	–	–	–	151	–	–	–
Cc1cc(C)cc(N(C(=O)C2CCCC2)C2C=CS(=O)(=O)C2)c1 (stereo not drawn)	–	–	–	–	–	76[inhibitor]	–	–	–
COc1cccc(Nc2nc(-c3sc(NC(=O)c4ccccc4)nc3C)cs2)c1	143	·	–	–	–	–	–	–	–
C=CCn1c(=O)/c(=C2/Sc3ccccc3N2CC)s/c1=C1/C(=O)NN=C1C	57.0[inhibitor]	–	–	–	–	–	–	–	–
CC1CCCCN1CCNC(=O)c1cc2c(-c3ccccc3F)nn(C)c2s1 (stereo not drawn)	–	–	–	24	–	–	–	–	–
Cc1cc(C)nc(SCc2cc(=O)c(OC(=O)c3ccc(Br)o3)co2)n1	–	–	–	–	–	128.0	–	–	–
CCN(CC)S(=O)(=O)c1ccc(C)c(NC(=O)Cn2c(=O)cnc3ccccc32)c1	–	–	–	–	–	160.0	–	–	–
O=S1(=O)CCOC[C@H](Cc2ccccc2)N1Cc1ccccc1F	–	–	·	–	·	–	·	·	·
CCCOc1ccc(N2C(=O)CC(NNC(=O)c3ccc(COc4ccccc4)o3)C2=O)cc1 (stereo not drawn)	–	–	–	–	–	142	–	–	–
CCc1ccc2c(c1)C(c1ccc(N3CCOCC3)cc1)=NNC(c1ccncc1)=N2	–	–	–	–	–	148	–	–	–
CCC(C)(C(=O)NC1CCCC1)N(C(C)=O)c1ccc(C)cc1 (stereo not drawn)	2.0[inhibitor]	–	–	–	–	2.0[inhibitor]	–	–	–
CCC(c1nnc(SCC(=O)NCCc2ccc(OC)c(OC)c2)n1Cc1ccccc1)N(C)C (stereo not drawn)	–	–	–	–	–	–	·	·	·
C=CCn1c(=O)/c(=C2/SC(C)=C(C)N2CC)s/c1=C1/C(=O)N(CC)C(=S)N1c1ccccc1	·	–	–	·	–	·	·	·	·
CCCCOC(=O)C[N+](C)(C)CCOC1CC2CCC1(C)C2(C)C (stereo not drawn)	–	–	–	–	–	–	·	·	·
O=C(CCN1C(=O)c2ccccc2C1=O)C1=NN[C@@H]2C(=O)N(c3cccc(Cl)c3)C(=O)[C@H]12	–	–	–	–	–	–	·	·	·
CC(C)COP(=O)(OCC(C)C)C(O)c1ccc2c(c1)OCO2 (stereo not drawn)	–	–	·	–	·	130.0	–	–	–
CCN(CC)C(=O)c1cccc(NC(=O)c2cc(-c3ccccn3)nc3ccccc23)c1	·	–	·	·	·	·	·	·	·
Cc1ccc(S(=O)(=O)NCCCCCC(=O)N(C)C)cc1	–	–	–	–	–	71[inhibitor]	–	–	–
O=C1c2ccccc2S(=O)(=O)c2cc(C(=O)N(c3ccccn3)c3ccccn3)ccc21	–	–	–	–	–	–	·	·	·
O=C(O)c1[nH]c2ccccc2c1CC(=O)N1CCN(c2ccccc2)CC1	–	–	–	–	–	132.0	–	–	–
NNc1nc2ccc(Cl)cc2s1	–	–	–	–	–	132	–	–	–
